According to ChEMBL document CHEMBL1124054, “Synthesis and biological activity of ketomethylene-containing nonapeptide analogues of snake venom angiotensin converting enzyme inhibitors” (J Med Chem, 1988):
Starred links: 1 amine or outer side, 2 acyl side, 3 side chain; linkers in the order of their positions; H or OH if unused. Non-standard residues stand in square brackets, D forms with d. Residues, ends and D or L forms follow the SMILES beside them. *: point of attachment. X2 = O=C(CCC(=O)[*:2])[C@H](Cc1ccccc1)N[*:1]; X1 = O=C(CCC(=O)[*:2])[C@@H]1CCCN1[*:1]; Cyclobutanecarbonyl = O=C(C1CCC1)*; pGlu = O=C1CC[C@@H](C(=O)O)N1; Nle = CCCC[C@H](N)C(=O)O

Assays:
[1] = molecular target: Angiotensin-converting enzyme (Oryctolagus cuniculus) (UniProt P12822); experiment: Inhibition of Angiotensin I converting enzyme from rabbit lung; conditions: read-out: I50
[2] = system: chymotrypsin; experiment: Time required for 50% degradation by chymotrypsin; type: ADME; conditions: read-out: Time (converted)
Outline: (§1)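 Peptide (0.5–1.0 μmol) in 0.1 M Tris, pH 7.8, stirred at room temperature with chymotrypsin (37 units dissolved in 50 mL cold 0.001 N HCl; 0.050 mL per μmol peptide). Degradation followed over time by TLC.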

[3] = Time required for 100% degradation by trypsin; type: ADME
[4] = system: trypsin; experiment: Time required for 50% degradation by trypsin; type: ADME; conditions: read-out: Time
[5] = system: Rattus norvegicus; experiment: Inhibition of angiotensin I induced blood pressure in normotensive anesthetized rats at 10 ug/kg (i.v.) for 1.5 min; type: functional
Outline: (§2)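 Male Sprague-Dawley normotensive rats (290-540 g), pentobarbital-anesthetized (50 mg/kg ip), intubated. Jugular vein cannulated for iv dosing and carotid artery for blood pressure. Control pressor response to angiotensin I (175 ng/kg iv) taken after vehicle (1 mL/kg). Compound given iv in distilled water or 5% sodium bicarbonate. Angiotensin I challenge repeated at 1.5 to 75 min, rise in pressure compared with control.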

[6] = system: Rattus norvegicus; experiment: Inhibition of angiotensin I induced blood pressure in normotensive anesthetized rats at 30 ug/kg (i.v.) for 30 min; type: functional
Outline: as §2

[7] = system: Rattus norvegicus; experiment: Inhibition of angiotensin I induced blood pressure in normotensive anesthetized rats at 10 ug/kg (i.v.) for 10 min; type: functional
Outline: as §2

[8] = organism: Rattus norvegicus; experiment: Time required for 100% degradation in rat intestinal homogenate; type: ADME
Outline: (§3)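 Rat small intestine was taken immediately after sacrifice and minced in Krebs Ringer (10 mL/g). Peptide (0.2–0.5 μmol) mixed with homogenate (1.0 mL per μmol), shaken at 37 °C. Degradation followed by TLC.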

[9] = system: Rattus norvegicus; experiment: Inhibition of angiotensin I induced blood pressure in normotensive anesthetized rats at 1 ug/kg (i.v.) for 10 min; type: functional
Outline: as §2

[10] = Time required for 50% degradation in rat intestinal homogenate; type: ADME; conditions: read-out: Time (converted)
Outline: as §3

[11] = system: Rattus norvegicus; experiment: Inhibition of angiotensin I induced blood pressure in normotensive anesthetized rats at 30 ug/kg (i.v.) for 60 min; type: functional
Outline: as §2

[12] = system: Rattus norvegicus; experiment: Inhibition of angiotensin I induced blood pressure in normotensive anesthetized rats at 10 ug/kg (i.v.) for 5 min; type: functional
Outline: as §2

[13] = system: Rattus norvegicus; experiment: Inhibition of angiotensin I induced blood pressure in normotensive anesthetized rats at 1 ug/kg (i.v.) for 60 min; type: functional
Outline: as §2

[14] = Time required for degradation by pepsin (none); type: ADME
[15] = system: Rattus norvegicus; experiment: Inhibition of angiotensin I induced blood pressure in normotensive anesthetized rats at 30 ug/kg (i.v.) for 75 min; type: functional
Outline: as §2

[16] = system: Rattus norvegicus; experiment: Inhibition of angiotensin I induced blood pressure in normotensive anesthetized rats at 1 ug/kg (i.v.) for 30 min; type: functional
Outline: as §2

[17] = system: Rattus norvegicus; experiment: Inhibition of angiotensin I induced blood pressure in normotensive anesthetized rats at 30 ug/kg (i.v.) for 1.5 min; type: functional
Outline: as §2

[18] = system: Rattus norvegicus; experiment: Inhibition of angiotensin I induced blood pressure in normotensive anesthetized rats at 30 ug/kg (i.v.) for 10 min; type: functional
Outline: as §2

[19] = system: Rattus norvegicus; experiment: Inhibition of angiotensin I induced blood pressure in normotensive anesthetized rats at 1 ug/kg (i.v.) for 5 min; type: functional
Outline: as §2

[20] = system: Rattus norvegicus; experiment: Inhibition of angiotensin I induced blood pressure in normotensive anesthetized rats at 30 ug/kg (i.v.) for 5 min; type: functional
Outline: as §2

[21] = system: Rattus norvegicus; experiment: Inhibition of angiotensin I induced blood pressure in normotensive anesthetized rats at 1 ug/kg (i.v.) for 1.5 min; type: functional
Outline: as §2

[22] = system: Rattus norvegicus; experiment: Inhibition of angiotensin I induced blood pressure in normotensive anesthetized rats at 10 ug/kg (i.v.) for 30 min; type: functional
Outline: as §2

[23] = system: Rattus norvegicus; experiment: Inhibition of angiotensin I induced blood pressure in normotensive anesthetized rats at 10 ug/kg (i.v.) for 60 min; type: functional
Outline: as §2

[24] = Time required for 50% degradation in rat stomach homogenate; type: ADME; conditions: read-out: Time (converted)
Outline: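 Peptide, partially neutralized with 0.1 N HCl, incubated at 37 °C with 150 mg rat stomach homogenate. Breakdown monitored by TLC.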

[25] = Time required for degradation by trypsin (none); type: ADME
[26] = Time required for degradation by chymotrypsin (none); type: ADME
Outline: as §1

[27] = system: pepsin; experiment: Time required for 50% degradation by pepsin; type: ADME; conditions: read-out: Time (converted)
[28] = system: Rattus norvegicus; experiment: Inhibition of angiotensin I induced blood pressure in normotensive anesthetized rats at 10 ug/kg (i.v.) for 75 min; type: functional; conditions: in the assay text read “30 ug/kg” for “10 ug/kg”
Outline: as §2

[29] = system: Rattus norvegicus; experiment: Inhibition of angiotensin I induced blood pressure in normotensive anesthetized rats at 100 ug/kg (i.v.) for 60 min; type: functional
Outline: as §2

[30] = system: Rattus norvegicus; experiment: Inhibition of angiotensin I induced blood pressure in normotensive anesthetized rats at 100 ug/kg (i.v.) for 10 min; type: functional
Outline: as §2

[31] = system: Rattus norvegicus; experiment: Inhibition of angiotensin I induced blood pressure in normotensive anesthetized rats at 100 ug/kg (i.v.) for 75 min; type: functional
Outline: as §2

[32] = system: Rattus norvegicus; experiment: Inhibition of angiotensin I induced blood pressure in normotensive anesthetized rats at 3 ug/kg (i.v.) for 1.5 min; type: functional
Outline: as §2

[33] = system: Rattus norvegicus; experiment: Inhibition of angiotensin I induced blood pressure in normotensive anesthetized rats at 100 ug/kg (i.v.) for 5 min; type: functional
Outline: as §2

[34] = system: Rattus norvegicus; experiment: Inhibition of angiotensin I induced blood pressure in normotensive anesthetized rats at 3 ug/kg (i.v.) for 10 min; type: functional
Outline: as §2

[35] = system: Rattus norvegicus; experiment: Inhibition of angiotensin I induced blood pressure in normotensive anesthetized rats at 3 ug/kg (i.v.) for 5 min; type: functional
Outline: as §2

[36] = system: Rattus norvegicus; experiment: Inhibition of angiotensin I induced blood pressure in normotensive anesthetized rats at 100 ug/kg (i.v.) for 30 min; type: functional
Outline: as §2

[37] = system: Rattus norvegicus; experiment: Inhibition of angiotensin I induced blood pressure in normotensive anesthetized rats at 100 ug/kg (i.v.) for 1.5 min; type: functional
Outline: as §2

Row | IC50 [1] [nM] | Time [8] [h] | half-life [10] [h] | SMILES | Inhibition over time [5] [%] | Inhibition over time [6] [%] | Inhibition over time [7] [%] | Inhibition over time [9] [%] | Inhibition over time [12] [%] | Inhibition over time [16] [%] | Inhibition over time [17] [%] | Inhibition over time [18] [%] | Inhibition over time [19] [%] | Inhibition over time [20] [%] | Inhibition over time [21] [%] | Inhibition over time [22] [%] | further results
1 | 3.4 | 5 | 1 | NCCCC[C@H](NC(=O)[C@@H]1CCCN1C(=O)CCC(=O)[C@@H]1CCCN1C(=O)[C@H](Cc1ccc(O)cc1)NC(=O)C1CCC1)C(=O)N[C@@H](Cc1ccccc1)C(=O)CCC(=O)N1CCC[C@H]1C(=O)O (Cyclobutanecarbonyl-Y[X1]PK[X2]P-OH) | 39.5 | 17.3 | 14.5 | 0 | 23.5 | 0 | 79.5 | 31.5 | 0 | 45 | 24.3 | 7.8 | half-life [2]: 22 h; Time [3]: 1 h; half-life [4]: 5 min; Inhibition over time [11]: 15.3%; Inhibition over time [13]: 0%; Time [14]: 20 h; Inhibition over time [15]: 12.5%; Inhibition over time [23]: 0%
2 | 8 | 23 | 7 | CCCC[C@H](NC(=O)[C@@H]1CCCN1C(=O)CCC(=O)[C@@H]1CCCN1C(=O)[C@H](Cc1ccc(O)cc1)NC(=O)C1CCC1)C(=O)N[C@@H](Cc1ccccc1)C(=O)CCC(=O)N1CCC[C@H]1C(=O)O (Cyclobutanecarbonyl-Y[X1]P[Nle][X2]P-OH) | 64.3 | 30.8 | 14.5 | 24.3 | 27.5 | 22.4 | 88.5 | 37 | 25.6 | 59.8 | 26.3 | 0 | half-life [24]: 5 h; Time [25]: 24 h; Time [26]: 24 h; half-life [27]: 3 h; Inhibition over time [28]: 0%
3 | 6 | – | – | NCCCCC(NC(=O)C1CCC1)C(=O)NC(Cc1ccccc1)C(=O)CCC(=O)N1CCCC1C(=O)O (centres undefined) | – | – | – | – | – | – | – | – | – | – | – | – | –
4 | – | – | – | C[C@H](CS)C(=O)N1CCC[C@H]1C(=O)O [CAPTOPRIL] | – | 0 | – | – | – | – | 78.3 | 8.3 | – | 60.5 | – | – | Inhibition over time [29]: 1.8%; Inhibition over time [30]: 51.1%; Inhibition over time [31]: 0%; Inhibition over time [32]: 18.7%; Inhibition over time [33]: 83.5%; Inhibition over time [34]: 0%; Inhibition over time [35]: 8.3%; Inhibition over time [36]: 27.3%; Inhibition over time [37]: 71.5%

Row | SMILES | IC50 [1] [nM] | Time [8] [h] | half-life [10] [h] | Inhibition over time [5] [%] | Inhibition over time [6] [%] | Inhibition over time [7] [%] | Inhibition over time [9] [%] | Inhibition over time [12] [%] | Inhibition over time [16] [%] | Inhibition over time [17] [%] | Inhibition over time [18] [%] | Inhibition over time [19] [%] | Inhibition over time [20] [%] | Inhibition over time [21] [%] | Inhibition over time [22] [%] | further results
5 | C[C@H](NC(=O)[C@H](Cc1ccccc1)NC(=O)[C@H](CCCCN)NC(=O)[C@@H]1CCCN1C(=O)[C@H](CCCN=C(N)N)NC(=O)[C@@H]1CCCN1C(=O)[C@H](Cc1c[nH]c2ccccc12)NC(=O)[C@@H]1CCC(=O)N1)C(=O)N1CCC[C@H]1C(=O)O ([pGlu]WPRPKFAP-OH) | 50 | – | – | – | – | – | – | – | – | – | – | – | – | – | – | –
6 | CC[C@H](C)[C@H](NC(=O)[C@H](CCC(N)=O)NC(=O)[C@@H]1CCCN1C(=O)[C@H](CCCN=C(N)N)NC(=O)[C@@H]1CCCN1C(=O)[C@H](Cc1ccc(O)cc1)NC(=O)[C@@H]1CCC(=O)N1)C(=O)N1CCC[C@H]1C(=O)N1CCC[C@H]1C(=O)O ([pGlu]YPRPQIPP-OH) | 2600 | – | – | – | – | – | – | – | – | – | – | – | – | – | – | –
